Assays:
Mus musculus [1] = experiment: Mortality by day 5 expressed as number of mice died to the total treated at dose 50 mg/kg in exp1; 0/6; assay type: ADME, organism-based; set-up: dose 50 mg/kg; details: in vivo
Mus musculus [2] = experiment: Median survival time of the treated control groups, in which there are no 30-day survivors at dose 50 mg/kg in exp1; assay type: functional
Mus musculus [3] = experiment: Median survival time of the untreated control groups, in which there are no 30-day survivors at dose 50 mg/kg in exp1; assay type: functional
Mus musculus [4] = experiment: Mortality by day 5 expressed as number of mice died to the total treated at dose 25 mg/kg in exp1; 0/6; assay type: ADME, organism-based; set-up: dose 25 mg/kg; details: in vivo
Mus musculus [5] = experiment: Median survival time of the untreated control groups, in which there are no 30-day survivors at dose 100 mg/kg in exp1; assay type: functional
Mus musculus [6] = experiment: Median survival time of the treated control groups, in which there are no 30-day survivors at dose 100 mg/kg in exp1; assay type: functional
Mus musculus [7] = experiment: Change in weight by day 5, obtained by subtracting treated groups of animals minus control groups of animals at dose 25 mg/kg in exp1.; assay type: functional
In short: (§1)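 Mice were inoculated ip with 10^6 P388 leukemia cells on day 0, when treated and control mice weighed 19–22 g. Treatment was given ip once daily on days 1–5, within about 5 min of preparing the solution or suspension. Groups of six (occasionally five) were treated, with 30 untreated inoculated mice as controls. The day-5 weight change is the mean treated change minus the mean control change.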

[8] = Ratio of median survival times for non-survivors at dose 50 mg/kg in exp1; assay type: functional; set-up: unit: %
In short: (§2)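 Mice were inoculated ip with 10^6 P388 leukemia cells on day 0. Groups of six (occasionally five) were dosed ip qd on days 1–5 with fresh suspensions; 30 mice served as untreated controls. Deaths were recorded daily up to day 60. T/C% compares the median survival of treated non-survivors (<60 days) with the control median. Medians used grouped data when there were no 30-day survivors, otherwise ungrouped data. t = toxic.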

[9] = Ratio of median survival times for non-survivors at dose 100 mg/kg in exp1; assay type: functional; set-up: unit: %; in short: as §2
Mus musculus [10] = experiment: Mortality by day 5 expressed as number of mice died to the total treated at dose 100 mg/kg in exp1; 6/6; assay type: ADME, organism-based; set-up: dose 100 mg/kg; details: in vivo
Mus musculus [11] = experiment: Median survival time of the treated control groups, in which there are no 30-day survivors at dose 25 mg/kg in exp1; assay type: functional
Mus musculus [12] = experiment: Mortality by day 5 expressed as number of mice died to the total treated at dose 100 mg/kg in exp1; 2/6; assay type: ADME, organism-based; set-up: dose 100 mg/kg; details: in vivo
Mus musculus [13] = experiment: Change in weight by day 5, obtained by subtracting treated groups of animals minus control groups of animals at dose 100 mg/kg in exp1.; assay type: functional; in short: as §1
Mus musculus [14] = experiment: Median survival time of the untreated control groups, in which there are no 30-day survivors at dose 25 mg/kg in exp1; assay type: functional
[15] = Ratio of median survival times for non-survivors at dose 12 mg/kg in exp2; assay type: functional; in short: as §2
Mus musculus [16] = experiment: Median survival time of the treated control groups, in which there are no 30-day survivors at dose 12 mg/kg in exp2; assay type: functional
Mus musculus [17] = experiment: Mortality by day 5 expressed as number of mice died to the total treated at dose 25 mg/kg in exp1; 6/6; assay type: ADME, organism-based; set-up: dose 25 mg/kg; details: in vivo
Mus musculus [18] = experiment: Median survival time of the untreated control groups, in which there are no 30-day survivors at dose 6 mg/kg in exp2; assay type: functional
[19] = Ratio of median survival times for non-survivors at dose 25 mg/kg in exp2; t= toxic; assay type: ADME, organism-based; set-up: dose 25 mg/kg; details: in vivo
[20] = Ratio of median survival times for non-survivors at dose 25 mg/kg in exp1; t= toxic; assay type: ADME, organism-based; set-up: dose 25 mg/kg; details: in vivo
Mus musculus [21] = experiment: Change in weight by day 5, obtained by subtracting treated groups of animals minus control groups of animals at dose 6 mg/kg in exp1.; assay type: functional; in short: as §1
Mus musculus [22] = experiment: Median survival time of the untreated control groups, in which there are no 30-day survivors at dose 6 mg/kg in exp1; assay type: functional
Mus musculus [23] = experiment: Median survival time of the untreated control groups, in which there are no 30-day survivors at dose 12 mg/kg in exp1; assay type: functional
Mus musculus [24] = experiment: Median survival time of the treated control groups, in which there are no 30-day survivors at dose 12 mg/kg in exp1; assay type: functional
Mus musculus [25] = experiment: Median survival time of the untreated control groups, in which there are no 30-day survivors at dose 25 mg/kg in exp2; assay type: functional
Mus musculus [26] = experiment: Change in weight by day 5, obtained by subtracting treated groups of animals minus control groups of animals at dose 6 mg/kg in exp2; assay type: functional
In short: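 Mice were inoculated ip with 10^6 P388 leukemia cells on day 0 and weighed 19–22 g that day. Compound was given ip once daily on days 1–5, within about 5 min of preparing the solution or suspension, to groups of six (occasionally five). Thirty inoculated untreated mice served as controls. The value is the average weight change of treated mice minus that of controls on day 5.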

Mus musculus [27] = experiment: Median survival time of the treated control groups, in which there are no 30-day survivors at dose 6 mg/kg in exp2; assay type: functional
Mus musculus [28] = experiment: Mortality by day 5 expressed as number of mice died to the total treated at dose 6 mg/kg in exp2; 0/6; assay type: ADME, organism-based; set-up: dose 6 mg/kg; details: in vivo
Mus musculus [29] = experiment: Median survival time of the treated control groups, in which there are no 30-day survivors at dose 6 mg/kg in exp1; assay type: functional
Mus musculus [30] = experiment: Mortality by day 5 expressed as number of mice died to the total treated at dose 12 mg/kg in exp1; 0/6; assay type: ADME, organism-based; set-up: dose 12 mg/kg; details: in vivo
Mus musculus [31] = experiment: Mortality by day 5 expressed as number of mice died to the total treated at dose 12 mg/kg in exp2; 1/6; assay type: ADME, organism-based; set-up: dose 12 mg/kg; details: in vivo
Mus musculus [32] = experiment: Mortality by day 5 expressed as number of mice died to the total treated at dose 25 mg/kg in exp2; 4/6; assay type: ADME, organism-based; set-up: dose 25 mg/kg; details: in vivo
Mus musculus [33] = experiment: Change in weight by day 5, obtained by subtracting treated groups of animals minus control groups of animals at dose 25 mg/kg in exp2; assay type: functional; in short: as §1
Mus musculus [34] = experiment: Change in weight by day 5, obtained by subtracting treated groups of animals minus control groups of animals at dose 12 mg/kg in exp2; assay type: functional; in short: as §1
[35] = Median survival time of the untreated control groups, in which there are no 30-day survivors at dose 12 mg/kg in exp2; assay type: functional
Mus musculus [36] = experiment: Change in weight by day 5, obtained by subtracting treated groups of animals minus control groups of animals at dose 12 mg/kg in exp1; assay type: functional; in short: as §1
Mus musculus [37] = experiment: Mortality by day 5 expressed as number of mice died to the total treated at dose 6 mg/kg in exp1; 0/5; assay type: ADME, organism-based; set-up: dose 6 mg/kg; details: in vivo
[38] = Ratio of median survival times for non-survivors at dose 12 mg/kg in exp1; assay type: functional; in short: as §2
[39] = Ratio of median survival times for non-survivors at dose 6 mg/kg in exp1; assay type: functional
[40] = Ratio of median survival times for non-survivors at dose 6 mg/kg in exp2; assay type: functional

CS(=O)(=O)OCCBr
Mortality (Mus musculus [1]): 0 | Median survival time (Mus musculus [2]): 12.3 | Median survival time (Mus musculus [3]): 11.1 | Mortality (Mus musculus [4]): 0 | Median survival time (Mus musculus [5]): 11.1 | Median survival time (Mus musculus [6]): 11.8 | Change in weight (Mus musculus [7]): -0.7 | Ratio [8]: 110 | Ratio [9]: 106 | Mortality (Mus musculus [10]): 6 | Median survival time (Mus musculus [11]): 12 | Mortality (Mus musculus [12]): 2 | Change in weight (Mus musculus [13]): -3 | Median survival time (Mus musculus [14]): 11.1

COS(=O)(=O)CS(C)(=O)=O
Mortality (Mus musculus [4]): 0 | Ratio [15]: 128 | Median survival time (Mus musculus [16]): 13.7 | Mortality (Mus musculus [17]): 6 | Median survival time (Mus musculus [18]): 10.7 | Ratio [19]: Toxic | Ratio [20]: Toxic | Change in weight (Mus musculus [21]): 0 | Median survival time (Mus musculus [22]): 10.7 | Median survival time (Mus musculus [23]): 10.7 | Median survival time (Mus musculus [24]): 14 | Median survival time (Mus musculus [25]): 10.7 | Change in weight (Mus musculus [26]): -0.8 | Median survival time (Mus musculus [27]): 13.4 | Mortality (Mus musculus [28]): 0 | Median survival time (Mus musculus [29]): 14.5 | Mortality (Mus musculus [30]): 0 | Mortality (Mus musculus [31]): 1 | Mortality (Mus musculus [32]): 4 | Change in weight (Mus musculus [33]): -2.8 | Change in weight (Mus musculus [34]): -2.8 | Median survival time [35]: 10.7 | Change in weight (Mus musculus [36]): -4.1 | Mortality (Mus musculus [37]): 0 | Ratio [38]: 130 | Median survival time (Mus musculus [14]): 10.7 | Ratio [39]: 135 | Ratio [40]: 125

Reference: ChEMBL document CHEMBL1122744, “2-Chloroethyl (methylsulfonyl)methanesulfonate and related (methylsulfonyl)methanesulfonates. Antineoplastic activity in vivo” (J Med Chem, 1984)
